According to article PMC9925696 (Neuro-Oncology, 2022):
Entries after “also recorded” stand apart in the source; their conditions may differ. Marks after values point to notes of the source that are not given here.

Columns and labels:
[1] = tested on: D-2-hydroxyglutarate (D-2-HG); test: D-2-HG concentration in resected tumor tissue; type: in vivo, human
Method in brief: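 Patients with IDH1-R132 glioma who were scheduled for salvage surgery after progression took the oral test compound twice daily until surgery. Tumor was resected on the day of surgery, homogenized in 0.1 w/v% bovine serum albumin solution, and derivatized with diacetyl-l-tartaric anhydride. D-2-HG was then quantified by LC-MS/MS against a commercial D-2-HG reference standard. On-treatment values were compared with matched archived frozen tumor from previous surgery, where available.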

[2] = DS-1001 concentration in resected tumor tissue, plasma and CSF; type: in vivo, human; conditions: for DS-1001 concentration in resected tumor tissue: free form
Method in brief: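 Drug levels were measured by validated LC-MS/MS and expressed as the free form. CSF was collected at screening and on cycle 1 day 15 (±3 days). Resected tumor and matched plasma were taken on the day of salvage surgery, after oral twice-daily dosing continued until surgery. Where a patient gave several tumor samples, the range is given. The brain/plasma ratio used the matched plasma sample.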

Safety evaluation = type: in vivo, human
Method in brief: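 Adults (≥20 years) with recurrent/progressive grade 2-4 IDH1-R132 glioma received oral twice-daily dosing in 21-day cycles at 125-1400 mg (six levels). Escalation used a modified continual reassessment method (Bayesian logistic regression, overdose control) with cohorts of 3-6 patients and DLT assessment over the 21-day cycle. TEAEs were recorded up to 28 days after the last dose, graded by CTCAE v4.0 and counted once per patient at worst severity. LVEF was monitored by echocardiography or MUGA.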

[3] = Plasma pharmacokinetics of DS-1001; type: in vivo, human; conditions: for Increase in Cmax and AUC0-8 h with dose: day 1 and day 8 of cycle 1
[4] = tested on: recurrent/progressive IDH1-mutant (R132) glioma; test: Tumor response by RANO / RANO-LGG, PFS, treatment duration; type: in vivo, human; conditions: for Duration of CR: still on treatment
Method in brief: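 MRI was performed every 6 weeks. Investigators classed tumors at enrollment as contrast-enhancing (assessed by RANO) or non-enhancing (assessed by RANO-LGG). Longest and orthogonal diameters were measured on the largest FLAIR/T2 slice. Best overall response required a confirmatory scan at least 4 weeks later. ORR counted CR, PR and MR. PFS ran from first dose to progression or death. Dosing was oral twice daily, continued until progression or intolerable toxicity.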

[5] = tested on: orthotopic patient-derived xenograft model; conditions: continuous administration, preclinical; cited from earlier work
[6] = mice, preclinical; cited from earlier work
[7] = Patient #003, 500 mg bid, 16.9 h after last dose
[8] = Patient #006, 700 mg bid, 7.2 h after last dose
[9] = 12 non-enhancing tumors, RANO-LGG
[10] = non-enhancing (n = 12), RANO-LGG

Cc1cn(C(=O)c2c(-c3c(Cl)cc(Cl)cc3Cl)noc2C(C)(C)F)c2cccc(/C=C/C(=O)O)c12 [DS-1001]
D-2-HG in on-treatment tumor tissue versus pre-treatment samples ([1]; 125 mg bid): significantly lower levels of D-2-HG compared with the pre-treatment samples
D-2-HG in on-treatment tumor tissue versus archived samples ([1]; seven on-treatment samples, 125-700 mg bid): significantly lower amount of D-2-HG compared with pre-study archived samples; also recorded: extremely low compared with matched archived samples; also recorded: lower than archived samples; also recorded: significantly low levels of D-2-HG
Brain/plasma concentration ratio [2, 7]: 0.77
DS-1001 concentration in resected tumor tissue [2, 7]: 5720 ng/g tissue
Brain/plasma concentration ratio ([2]; Patient #004, 500 mg bid, 4.1, 4.2 h after last dose): 0.19
Brain/plasma concentration ratio [2, 8]: 0.58
DS-1001 concentration in resected tumor tissue [2, 8]: 6130 ng/g tissue
DS-1001 in CSF ([2]; day 15 of cycle 1): appeared in CSF
Brain / tumor distribution of DS-1001 ([2]; resected tumor samples, salvage surgery): favorable brain distribution; also recorded: a high drug concentration was detected in all resected tumor samples
Patients with at least 1 AE of any grade or causality (Safety evaluation; 45 of 47): 95.7%
Tolerability / safety profile (Safety evaluation; 125-1400 mg bid oral): well tolerated; also recorded: favorable safety profile
Maximum tolerated dose (MTD) (Safety evaluation; 125-1400 mg bid oral, highest dose level 1400 mg bid): not reached
Alanine aminotransferase increased, all grades (Safety evaluation; N = 47): 4 (8.5) n (%)
Alanine aminotransferase increased, grade 3 (Safety evaluation; N = 47): 3 (6.4) n (%)
All AEs, grade 3 (Safety evaluation; N = 47): 20 (42.6) n (%)
Alopecia, all grades (Safety evaluation; N = 47): 13 (27.7) n (%)
Alopecia, grade 3 (Safety evaluation; N = 47): 0 n (%)
Arthralgia, all grades (Safety evaluation; N = 47): 13 (27.7) n (%)
Arthralgia, grade 3 (Safety evaluation; N = 47): 1 (2.1) n (%)
Aspartate aminotransferase increased, all grades (Safety evaluation; N = 47): 3 (6.4) n (%)
Aspartate aminotransferase increased, grade 3 (Safety evaluation; N = 47): 2 (4.3) n (%)
Back pain, all grades (Safety evaluation; N = 47): 10 (21.3) n (%)
Back pain, grade 3 (Safety evaluation; N = 47): 0 n (%)
Decreased appetite, all grades (Safety evaluation; N = 47): 5 (10.6) n (%)
Decreased appetite, grade 3 (Safety evaluation; N = 47): 0 n (%)
Diarrhea, all grades (Safety evaluation; N = 47): 22 (46.8) n (%)
Diarrhea, grade 3 (Safety evaluation; N = 47): 2 (4.3) n (%)
Dose interruption due to arthralgia (Safety evaluation; N = 47): 10.6%
Dose interruption due to neutrophil count decreased (Safety evaluation; N = 47): 12.8%
Dose reduction associated with alanine aminotransferase increased (Safety evaluation; N = 47): 4.3%
Dose reduction associated with arthralgia (Safety evaluation; N = 47): 10.6%
Dose reduction associated with back pain (Safety evaluation; N = 47): 6.4%
Dose reduction associated with neck pain (Safety evaluation; N = 47): 2.1%
Dose reduction associated with neutrophil count decreased (Safety evaluation; N = 47): 6.4%
Dose reduction associated with white blood cell count decreased (Safety evaluation; N = 47): 4.3%
Dry skin, all grades (Safety evaluation; N = 47): 10 (21.3) n (%)
Dry skin, grade 3 (Safety evaluation; N = 47): 0 n (%)
Feces soft, all grades (Safety evaluation; N = 47): 6 (12.8) n (%)
Feces soft, grade 3 (Safety evaluation; N = 47): 0 n (%)
Grade 4 or 5 AEs or serious drug-related AEs (Safety evaluation; N = 47): No grade 4 or 5 AEs or serious drug-related AEs were reported
Headache, all grades (Safety evaluation; N = 47): 11 (23.4) n (%)
Headache, grade 3 (Safety evaluation; N = 47): 1 (2.1) n (%)
Hypophosphatemia, all grades (Safety evaluation; N = 47): 2 (4.3) n (%)
Hypophosphatemia, grade 3 (Safety evaluation; N = 47): 2 (4.3) n (%)
Nasopharyngitis, all grades (Safety evaluation; N = 47): 7 (14.9) n (%)
Nasopharyngitis, grade 3 (Safety evaluation; N = 47): 0 n (%)
Nausea, all grades (Safety evaluation; N = 47): 12 (25.5) n (%)
Nausea, grade 3 (Safety evaluation; N = 47): 0 n (%)
Neutrophil count decreased, all grades (Safety evaluation; N = 47): 7 (14.9) n (%)
Neutrophil count decreased, grade 3 (Safety evaluation; N = 47): 6 (12.8) n (%)
Patients with TEAEs associated with dose reduction (Safety evaluation; N = 47): 27.7%
Patients with at least 1 dose interruption due to TEAEs (Safety evaluation; N = 47): 57.4%
Patients with at least 1 grade 3 AE (TEAE) (Safety evaluation; N = 47): 42.6%
Pruritus, all grades (Safety evaluation; N = 47): 14 (29.8) n (%)
Pruritus, grade 3 (Safety evaluation; N = 47): 0 n (%)
Rash, all grades (Safety evaluation; N = 47): 11 (23.4) n (%)
Rash, grade 3 (Safety evaluation; N = 47): 0 n (%)
Skin hyperpigmentation, all grades (Safety evaluation; N = 47): 25 (53.2) n (%)
Skin hyperpigmentation, grade 3 (Safety evaluation; N = 47): 0 n (%)
Vomiting, all grades (Safety evaluation; N = 47): 9 (19.1) n (%)
Vomiting, grade 3 (Safety evaluation; N = 47): 0 n (%)
White blood cell count decreased, all grades (Safety evaluation; N = 47): 3 (6.4) n (%)
White blood cell count decreased, grade 3 (Safety evaluation; N = 47): 3 (6.4) n (%)
Alanine aminotransferase increased, grade 3 (Safety evaluation; N = 47, text): 6.4%
Alopecia, any grade (Safety evaluation; N = 47, text): 27.7%
Arthralgia, any grade (Safety evaluation; N = 47, text): 27.7%
Aspartate aminotransferase increased, grade 3 (Safety evaluation; N = 47, text): 4.3%
Back pain, any grade (Safety evaluation; N = 47, text): 21.3%
Diarrhea, any grade (Safety evaluation; N = 47, text): 46.8%
Diarrhea, grade 3 (Safety evaluation; N = 47, text): 4.3%
Dry skin, any grade (Safety evaluation; N = 47, text): 21.3%
Headache, any grade (Safety evaluation; N = 47, text): 23.4%
Hypophosphatemia, grade 3 (Safety evaluation; N = 47, text): 4.3%
Nausea, any grade (Safety evaluation; N = 47, text): 25.5%
Neutrophil count decreased, grade 3 (Safety evaluation; N = 47, text): 12.8%
Pruritus, any grade (Safety evaluation; N = 47, text): 29.8%
Rash, any grade (Safety evaluation; N = 47, text): 23.4%
Skin hyperpigmentation, any grade (Safety evaluation; N = 47, text): 53.2%
White blood cell count decreased, grade 3 (Safety evaluation; N = 47, text): 6.4%
Dose-limiting toxicity (DLT) (Safety evaluation; at 1000 mg bid): One DLT, grade 3 white blood cell count decreased
Dose modification due to pain (Safety evaluation; doses ≤250 mg bid): no dose modification due to pain
Dose modification due to pain (Safety evaluation; doses ≥500 mg bid): most patients who received long-term administration of DS-1001 required dose modifications due to episodes of pain
Discontinued due to an AE (alanine aminotransferase increased) (Safety evaluation; of 39 patients who discontinued): 1 patients
All AEs, all grades (Safety evaluation; safety analysis set N = 47): 45 (95.7) n (%)
Increase in Cmax and AUC0-8 h with dose ([3]; 125 to 700 mg bid): approximately dose-proportional
Increase in Cmax and AUC0-8 h with dose ([3]; 700 to 1400 mg bid): less than dose-proportional
Median Tmax across dose range ([3]; day 1 of cycle 1, 125-1400 mg bid): 2 to 6 h
Median Tmax across dose range ([3]; day 8 of cycle 1, 125-1400 mg bid): 2 to 4 h
Steady-state levels achieved (plasma trough plateau) ([3]; most dose levels, except 1400 mg bid, data not shown): ≤ 4 days
Response by 1p/19q codeletion status ([4]; 1p/19q-codeleted vs non-codeleted): Measurable response was observed in both 1p/19q-codeleted and non-codeleted cases
Number of MRs [4, 9]: 3
Number of PRs [4, 9]: 1
Number of CRs ([4]; 35 enhancing tumors, RANO): 2
Number of PRs ([4]; 35 enhancing tumors, RANO): 4
Median response duration ([4]; both lesion types): has not been reached
Doses at which responses were observed ([4]; data limited): ≥ 125 mg bid
Confirmed best overall response: complete response ([4]; enhancing (n = 35), RANO): 2 (5.7) n (%)
Confirmed best overall response: partial response ([4]; enhancing (n = 35), RANO): 4 (11.4) n (%)
Confirmed best overall response: progressive disease ([4]; enhancing (n = 35), RANO): 17 (48.6) n (%)
Confirmed best overall response: stable disease ([4]; enhancing (n = 35), RANO): 11 (31.4) n (%)
Objective response rate ([4]; enhancing (n = 35), RANO): 6 (17.1) n (%)
Confirmed best overall response: not evaluated ([4]; enhancing (n = 35), treatment discontinued before first response assessment): 1 (2.9)^b n (%)
Median progression-free survival ([4]; enhancing glioma cohort, all doses, 95% CI 6.1 to 17.7 weeks): 10.4 weeks
Median progression-free survival ([4]; enhancing glioma cohort, 95% CI 6.1 to 17.7 months (abstract)): 10.4 months
Patients with tumor measurements decreased from baseline ([4]; enhancing tumors, 15 of 35): 42.9%
Objective response rate ([4]; enhancing tumors, RANO): 17.1%
Confirmed best overall response: not evaluated ([4]; non-enhancing (n = 12)): 0 (0.0) n (%)
Confirmed best overall response: complete response [4, 10]: 0 (0.0) n (%)
Confirmed best overall response: minor response [4, 10]: 3 (25.0) n (%)
Confirmed best overall response: partial response [4, 10]: 1 (8.3) n (%)
Confirmed best overall response: progressive disease [4, 10]: 0 (0.0) n (%)
Confirmed best overall response: stable disease [4, 10]: 8 (66.7) n (%)
Objective response rate [4, 10]: 4 (33.3) n (%)
Median progression-free survival ([4]; non-enhancing glioma cohort, 95% CI 24.1 to not reached): not reached
Patients with tumor measurements decreased from baseline ([4]; non-enhancing tumors, 11 of 12): 91.7%
Objective response rate ([4]; non-enhancing tumors, RANO-LGG): 33.3%
Duration of CR ([4]; patient with IDH1-mutant anaplastic oligodendroglioma): approximately 95 weeks
Duration of CR ([4]; patient with astrocytoma (IDH-mutant, grade 4)): approximately 174 weeks
D-2-HG [5]: D-2-HG reduction
Tumor growth [5]: Tumor growth inhibition
Distribution to the brain [6]: good distribution to the brain
